Here are results for 1 compound from publication PMC6226115 (Clinical and Translational Science, 2018).

The structures appear in SMILES notation.

The target of this assay is T1, GlyT1 (Rattus norvegicus, UniProt P28572).
T1 sequence (P28572 1-638): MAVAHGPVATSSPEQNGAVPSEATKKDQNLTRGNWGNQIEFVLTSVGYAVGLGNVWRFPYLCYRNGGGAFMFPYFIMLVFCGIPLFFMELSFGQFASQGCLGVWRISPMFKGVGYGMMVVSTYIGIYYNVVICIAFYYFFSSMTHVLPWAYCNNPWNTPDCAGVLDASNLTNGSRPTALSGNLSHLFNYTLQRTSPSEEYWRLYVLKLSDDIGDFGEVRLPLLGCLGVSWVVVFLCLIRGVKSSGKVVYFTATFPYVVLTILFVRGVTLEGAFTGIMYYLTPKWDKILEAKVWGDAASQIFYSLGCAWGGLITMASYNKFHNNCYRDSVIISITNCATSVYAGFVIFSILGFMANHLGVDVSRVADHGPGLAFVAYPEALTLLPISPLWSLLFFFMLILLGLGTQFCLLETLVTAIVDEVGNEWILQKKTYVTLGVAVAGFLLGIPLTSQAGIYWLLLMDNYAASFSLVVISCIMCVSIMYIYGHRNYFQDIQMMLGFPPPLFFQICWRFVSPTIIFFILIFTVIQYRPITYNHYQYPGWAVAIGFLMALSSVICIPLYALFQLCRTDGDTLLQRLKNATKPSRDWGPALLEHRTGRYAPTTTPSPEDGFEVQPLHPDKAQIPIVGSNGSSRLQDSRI
In words: Inhibition of [3H]-glycine uptake in rat primary cortical neurons. The note with it: IC50, inhibition of [3H]-glycine uptake, mean. In kind it is cell-based. The method, boiled down: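 Cortical neurons from E18 rats were differentiated in vitro for 7, 11 or 18 days, then run as a scintillating-plate uptake assay: 20 min incubation, inhibitor 0.9–3000 nM in HBSS with 5 mM alanine, and 200 nM [3H]glycine (0.01 mCi/mL) with counting over 57 min. IC50s came from four-parameter fits per experiment and were then averaged.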

As usually defined, the IC50 is the midpoint of a concentration-inhibition curve. Read a low IC50 as greater potency in that assay. As to `C[C@@H](Oc1ccc(S(C)(=O)=O)cc1C(=O)N1C[C@@H]2C[C@]2(c2cc(C(F)(F)F)on2)C1)C(F)(F)F` [BI 425809], half-maximal inhibition (IC50) was put at 5.2 ± 1.2 nM.
